SMARCA2 act: activators of SMARCA2 function; MG213 cells, MMTV-luciferase reporter, dexamethasone, overnight; activation, % at 9.1 µM; 370,000 tested, 1% active; in the data active = activation above about 7.8%
NR2E3 ag-1: activates human photoreceptor nuclear receptor NR2E3; AID 2300; GST-NR2E3/biotin-RetCOR TR-FRET, 1536-well; Q9Y5X4; 320,000 tested, 0.12% active; inhibition of corepressor binding, % at 4.78 µM;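 active = percent inhibition above the cutoff of mean plus 3 SD of all tested compounds, set per screening campaign, cut at about 20% in these data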
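Format: 1536-well format; test system: GST-NR2E3 and biotin-RetCOR proteins; read-out basis: percent inhibition of TR-FRET ratio; timing: 5 h incubation at 4 °C; detection: time-resolved FRET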
DAX1 inh-1: NR0B1 (DAX1) inhibition; HEK293 Gal4-DAX1 luciferase reporter, luminescence; inhibition, % at 6.75 µM; 340,000 tested, 0.99% active; AID 504766;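 active = inhibition above the mean over all tested compounds plus 3 SD, cut at about 4.2% in these data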;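 also: inhibition shows as a rise in luminescence from relieved DAX1 repression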
Target sequence (P51843 207-470 limits assumed): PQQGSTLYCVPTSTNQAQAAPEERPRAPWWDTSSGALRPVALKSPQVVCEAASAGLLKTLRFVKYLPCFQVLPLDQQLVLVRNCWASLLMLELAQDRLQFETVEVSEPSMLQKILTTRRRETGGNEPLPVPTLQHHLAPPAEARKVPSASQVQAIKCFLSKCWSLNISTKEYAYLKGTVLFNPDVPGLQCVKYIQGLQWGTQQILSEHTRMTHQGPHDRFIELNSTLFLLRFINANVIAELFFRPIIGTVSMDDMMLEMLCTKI
DAX1 inh-2: blocks DAX1 repression of SF-1 activated StAR promoter | HEK293T StAR-luciferase reporter, SF-1/DAX-1 repression relief | inhibition, % at 6.8 µM | 370,000 tested, 1.1% active;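 active = inhibition above the mean over all tested compounds plus 3 SD, cut at about 3.6% in these data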;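 also: higher inhibition means more luminescence from relief of DAX-1 repression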
NR2E3 ag-2: agonists of human NR2E3 nuclear receptor; CHO-S Gal4-NCOR/VP16-NR2E3 two-hybrid, luciferase; Q9Y5X4; inhibition of corepressor binding, % at 3.98 µM; 360,000 tested, 0.35% active;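 active = inhibition above the mean of all tested compounds plus 3 SD, cut at about 70% in these data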;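 also: higher means lower luciferase signal from less NR2E3 corepressor binding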
GASC-1 inh: human JMJD2C demethylase inhibition; GST-JMJD2C(1-420) H3K9me3 demethylation, DELFIA europium; inhibition, % at 2.35 µM; 330,000 tested, 0.069% active; AID 2099;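 active = more than half of a compound's replicate wells show inhibition beyond 50%, single wells judged on their own value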;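 also: signal counts dimethyl H3K9 product captured on neutravidin plate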
NR2E3 ag confirm: NR2E3 agonism confirmed in two-hybrid assay; inhibition, % at 3.98 µM; 2,300 tested, 51% active; CHO-S mammalian two-hybrid NR2E3-NCOR, luciferase luminescence; shares compounds with NR2E3 ag-2; AID 624378;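 active = average inhibition above a cutoff equal to the mean inhibition of all tested compounds plus one SD, cut at about 70% in these data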
VP16 counter: counter-screen for NR2E3 agonists: GAL4-VP16 reporter inhibitors; shares compounds with NR2E3 ag-2; CHO-S GAL4-VP16 luciferase reporter, luminescence; inhibition, % at 3.98 µM; 2,300 tested, 29% active; AID 624379;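 active = mean inhibition above a cutoff equal to the average over all tested compounds plus one standard deviation, cut at about 70% in these data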;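 also: luciferase from a UAS reporter driven by GAL4-VP16 transactivation; higher means less reporter light so more repression of VP16 activity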
Hits are given with their value; – = inactive; ? = inconclusive; · = not tested or not shown. Compounds with a hit are over-represented: about 3.2% of the library has one in this group of screens.

SMILES	SMARCA2 act	NR2E3 ag-1	DAX1 inh-1	DAX1 inh-2	NR2E3 ag-2	GASC-1 inh	NR2E3 ag confirm	VP16 counter
COc1ccc(/C=N/Nc2cc(C)nc(-n3nc(C)cc3C)n2)cc1	–	–	–	–	94	–	–	–
CCCCCC1NC(=O)NC1CCCCCC(=O)O (stereo not given)	–	–	–	–	–	–	·	·
Nc1nonc1C(=O)NCCNCc1cc(Br)ccc1OCc1ccc(F)cc1	–	–	–	–	–	–	–	–
Cn1c(=S)c2[nH]c(SCCC(C)(C)C)nc2n(C)c1=O	–	·	–	–	–	·	·	·
COc1cccc2sc(N)nc12	–	–	–	–	–	–	·	·
Cc1ccc(CNc2nc(NCc3ccccc3)nc3ccsc23)c(C)c1	–	·	·	–	74	·	–	–
CCCOc1ccc(S(=O)(=O)NCc2ccc(OC)cc2)cc1	–	–	–	–	–	–	–	–
Nc1ccc(S(=O)(=O)NNC(=O)C(=O)NNc2ccccc2)cc1	–	–	–	–	–	–	–	–
COc1ccc(-c2nnn3c2Cn2c4ccccc4c(=O)n2[C@@H](C(C)C)C3)cc1	–	·	·	–	·	·	·	·
COC(=O)C[C@H]1CC[C@@H]2[C@H](COc3ccc(NC(=O)c4ccccc4OC)cc3C(=O)N2C)O1	–	·	·	–	·	·	·	·
Cc1cc(C)cc(OCC(C)CN2CCC(C(O)(c3ccccc3)c3ccccc3)CC2)c1 (stereo not given)	–	·	·	–	·	·	·	·
C#Cc1cccc(OCC(C)CN2CCC(C(O)(c3ccccc3)c3ccccc3)CC2)c1 (stereo not given)	–	·	·	–	·	·	·	·
COC(=O)c1ccc2nc(Nc3nc4c(F)cc(F)cc4s3)sc2c1	–	–	–	–	–	–	–	–
COc1ccc(S(=O)(=O)N2CCCCC2)cc1NC(=S)Nc1cccc(Cl)c1C	–	–	–	–	80	–	89	–
COc1ccc(CCNC(=O)c2cc3cc(Cl)ccc3nc2N)cc1OC	·	·	·	·	–	·	–	–
O=C(Nc1ccc(CN2CCCCC2)cc1)Nc1ccccc1Cl	–	–	–	–	–	–	·	·
CC(C)c1ccccc1OCCCCCN1CCOCC1	–	–	·	–	–	–	·	·
CCOC(=O)CC1CCCCN1C(=O)c1cc(COc2cccc3cnccc23)on1 (stereo not given)	–	–	–	–	101	–	91	88
CC(=O)Nc1cccc(NC(=O)CSc2ncc(C(=O)Nc3ccc(F)cc3)c(=O)n2C)c1	–	–	–	–	–	–	·	·
O=S(=O)(NC1CCCC1)c1ccc(S(=O)(=O)N2CCc3ccccc32)cc1	–	–	–	–	–	–	79	–
Cc1cccc(NC(=S)NC2CC3CCCC(C2)N3Cc2ccco2)c1 (stereo not given)	–	–	–	–	–	–	·	·
Clc1ccccc1Nc1nc(NCc2ccccc2)nc2ccsc12	–	·	·	–	–	·	–	–
CCCCC(C)Sc1nc2c([nH]1)c(=S)n(C)c(=O)n2C (stereo not given)	–	·	–	–	87	·	87	–
c1cc2c3c(cccc3c1)C(N1CCCCCC1)=N2	–	–	–	–	–	–	·	·
O=C(CCNC(=O)c1ccc([N+](=O)[O-])cc1)Nc1ccc(F)cc1	–	–	–	–	–	–	·	·
SMILES	SMARCA2 act	NR2E3 ag-1	DAX1 inh-1	DAX1 inh-2	NR2E3 ag-2	GASC-1 inh	NR2E3 ag confirm	VP16 counter
O=C(CCCN1C(=O)/C(=C/c2ccccc2Cl)SC1=S)NCCCN1CCOCC1	–	–	–	–	78	–	–	–
COc1cccc(C2CNC3(CCCC(C)C3)c3[nH]c4ccccc4c32)c1OC (stereo not given)	–	–	–	–	–	–	·	·
Cc1c(Cl)ccc2sc(N3CCN(C(=O)C4=COCCO4)CC3)nc12	–	–	–	–	79	?	90	–
COC(=O)N/N=C(\C)c1ccco1	–	–	·	–	–	–	·	·
Cc1cc(C)cc(NS(=O)(=O)c2ccc(-c3cnc(C4CC4)o3)cc2)c1	–	–	–	–	–	–	–	–
CC(=O)c1c(C)oc2ccc(NS(=O)(=O)c3ccc(F)cc3C)cc12	–	–	–	–	–	–	–	–
Cc1cc(OCc2cc(C(=O)N3CCC(Oc4cccnc4)CC3)no2)cc(C)c1Cl	–	–	–	–	93.7	–	93.5	74.5
O=C(c1cc(COc2ccc3ncccc3c2)on1)N1CCCC1	–	–	–	–	83.8	–	79.8	–
C[C@@H](C(=O)Nc1ccc2c(c1)OCCO2)n1c(=O)[nH]c2ccccc2c1=O	–	–	–	–	–	–	–	–
COc1ccc(O)c(C(=O)c2cnn(C(=O)c3cccc(N(C)C)c3)c2)c1	–	·	–	–	–	–	·	·
CC(=O)N1CC(C)Sc2ccc(S(=O)(=O)NCCc3cccc(C)c3)cc21 (stereo not given)	–	–	–	–	79.0	–	77.4	–
CC(=O)c1c(C)[nH]c(C(=O)OCC(=O)Nc2ccc(Cl)cc2[N+](=O)[O-])c1C	–	–	–	–	86	–	96	89
COc1cc(/C=N/Nc2nc(Nc3ccc(C)cc3)nc(-n3nc(C)cc3C)n2)cc(OC)c1OC	–	–	–	–	–	–	–	–
C=C(C)Cn1c(=O)c2c(nc3n2CC(C)CN3Cc2ccccc2)n(C)c1=O (stereo not given)	–	–	–	–	–	–	–	–
